Series [1] has as its system 2008. Briefly: Cytotoxicity against cisplatin-sensitive human 2008 cells after 72 hrs by crystal violet dye assay. The class given is functional, cell-based. Conditions: Homo sapiens, 2008, 72 h. In a few lines: (§1)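 2008 ovarian carcinoma cells or the cisplatin-resistant C13* subline, grown in RPMI 1640 with 10% heat-inactivated FBS and gentamycin, 5% CO2, 37 °C, mycoplasma-negative. Seeded 4 × 10^4 cells/well, exposed 24 h later to compound for 3 days. Crystal violet stain solubilized in acidic isopropanol, absorbance read at 540 nm versus untreated controls. IC50 taken from dose–response curves. Mean of three experiments run in duplicate.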

Series [2] concerns 2008. Briefly: Cytotoxicity against cisplatin-sensitive human 2008 cells at 750 uM after 72 hrs by crystal violet dye assay. Type of series: functional. In a few lines: as §1
Series [3] in a line: Cytotoxicity against cisplatin-resistant human C13 cells at 750 uM after 72 hrs by crystal violet dye assay. The class given is functional. In a few lines: as §1
Series [4] can be described thus: Cytotoxicity against african green monkey Vero cells assessed as cell survival at 750 uM after 72 hrs by crystal violet dye assay. Conditions: chlorocebus sabaeus, read-out: Activity. Type of series: cell-based. In a few lines:
(§2)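 Vero cells (African green monkey kidney) grown in MEM with 10% heat-inactivated fetal calf serum, penicillin G and streptomycin, 5% CO2, 37 °C. Seeded 4 × 10^4 cells/well, exposed 24 h later to compound for 3 days. Methanol-fixed, crystal violet-stained, dye solubilized in acidic isopropanol, absorbance read at 540 nm. Cytotoxicity is calculated against untreated controls. Mean of three experiments run in duplicate.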

The subject of series [5] is 2008. Kind of series: Resistant factor, ratio of IC50 for cisplatin-resistant human C13 cells to IC50 for cisplatin-sensitive human 2008 cells. Type of series: functional. In a few lines: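 RF^I is the IC50 in C13* cells divided by the IC50 in parental 2008 cells. Both IC50s come from a 3-day crystal violet dose–response assay, read at 540 nm.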
Series [6] in a line: Cytotoxicity against cisplatin-resistant human C13 cells after 72 hrs by crystal violet dye assay. Type of series: functional, cell-based. Conditions: C13, 72 h. In a few lines:
as §1

A short description of series [7]: Cytotoxicity against african green monkey Vero cells assessed as inhibition of growth at 750 uM after 72 hrs by crystal violet dye assay. The note with it: chlorocebus sabaeus, read-out: Activity. The class given is cell-based. In a few lines: as §2
Series [8] concerns Vero. Kind of series: Cytotoxicity against african green monkey Vero cells after 72 hrs by crystal violet dye assay. Type of series: cell-based. The note with it: Chlorocebus sabaeus. The essentials: as §2
The subject of series [9] is Vero. Kind of series: Resistance factor, ratio of IC50 for african green monkey Vero cells to IC50 for cisplatin-resistant human C13 cells. In a few lines:
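RF^II is the IC50 in Vero cells divided by the IC50 in C13* cells. Each IC50 comes from a 3-day crystal violet dose–response assay, read at 540 nm.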

Series [10] has as its system 2008. Briefly: Cytotoxicity against cisplatin-sensitive human 2008 cells at 10 uM after 72 hrs by crystal violet dye assay. The class given is functional. In a few lines:
as §1

Series [11] can be described thus: Cytotoxicity against cisplatin-resistant human C13 cells at 10 uM after 72 hrs by crystal violet dye assay. The class given is functional. In a few lines:
as §1

In series [12] the test system is Vero. Briefly: Cytotoxicity against african green monkey Vero cells at 5 uM after 72 hrs by crystal violet dye assay. Conditions: chlorocebus sabaeus. The class given is cell-based. The essentials: as §2
Series [13] concerns Vero. Briefly: Cytotoxicity against african green monkey Vero cells at 10 uM after 72 hrs by crystal violet dye assay. The class given is cell-based. The note with it: chlorocebus sabaeus. In a few lines: as §2

Take `O=C(/C=C/c1ccc(O[C@@H]2O[C@H](CO)[C@@H](O)[C@H](O)[C@H]2O)c(O)c1)CC(=O)/C=C/c1ccc(O[C@@H]2O[C@H](CO)[C@@H](O)[C@H](O)[C@H]2O)c(O)c1`: the IC50 in the series on 2008 [1] is 480 µM. Further, the Activity in the series on 2008 [2] is on record as 70%; in series [3] it was 15%. Also, the viability at 72 h, 750 µM in series [4] was 80%. Moreover, in the series on 2008 [5], the “Ratio IC50” value is reported as greater than 2.

With `COc1cc(/C=C/C(=O)CC(=O)/C=C/c2ccc(O[C@@H]3O[C@H](CO)[C@@H](O)[C@H](O)[C@H]3O)c(OC)c2)ccc1O[C@@H]1O[C@H](CO)[C@@H](O)[C@H](O)[C@H]1O`, the IC50 in series [6] came out at 840 µM; with 2008 [1] it was 220 µM. Moreover, the inhibition at 72 h, 750 µM in series [7] is 20%. Further, in the series on 2008 [5], the “Ratio IC50” value is recorded as 3.8.

For `O=C(/C=C/c1ccc(O[C@@H]2O[C@H](CO)[C@@H](O)[C@H](O)[C@H]2O)cc1)CC(=O)/C=C/c1ccc(O[C@@H]2O[C@H](CO)[C@@H](O)[C@H](O)[C@H]2O)cc1`, the IC50 in [6] is 83 µM; in the series on 2008 [1] it was 22 µM; in the series with Vero [8], 330 µM. In addition, the “Ratio IC50” value in the series on Vero [9] is 3.97; in the series with 2008 [5], 3.8.

As for `COc1cc(/C=C/C(=O)CC(=O)/C=C/c2ccc(O)c(OC)c2)ccc1O` [CURCUMIN], the IC50 in series [6] turned out to be 17 µM; in the series with 2008 [1], 5 µM; with Vero [8], 22 µM. Also, the “Ratio IC50” value with Vero [9] is recorded as 1.3; in the series with 2008 [5], 3.4. The Activity in the series on 2008 [10] was 90%; in series [11] it was 45%; in the series with Vero [12] it was 10%; with Vero [13] it was 25%.

These data come from ChEMBL document CHEMBL1153447, “Synthesis, cytotoxic and combined cDDP activity of new stable curcumin derivatives” (Bioorg Med Chem, 2009).
